Assays:
Type in all cases: cell-based
[1] = system: doxorubicin-sensitive Colo 205 human colonic adenocarcinoma cells; assay: MTT assay for cytotoxic effect, Colo 205; settings: read-out: IC50 (μM), 72 h Colo 205
Summary of the method: (§1)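 Colo 205 and Colo 320/MDR-LRP were kept in RPMI 1640 with 10% heat-inactivated FBS, 2 mM L-glutamine, 1 mM Na-pyruvate and 10 mM HEPES, and detached with Trypsin-Versene. 1x10^4 cells per well went onto 2-fold serial compound dilutions (100 to 0.195 µM; DMSO stocks) for 72 h at 37 °C. Then MTT 4 h, SDS/0.01 M HCl overnight, OD 540/630 nm. IC50 from growth inhibition versus cell and medium controls. SF uses the MRC-5 IC50 from the same assay.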

[2] = system: multidrug resistant Colo 320/MDR-LRP human colonic adenocarcinoma cells; assay: MTT assay for cytotoxic effect, Colo 320
Summary of the method: as §1

[3] = system: MRC-5 non-cancerous human embryonal lung fibroblast cells; assay: MTT assay for cytotoxic effect, MRC-5; settings: read-out: IC50 (μM), 72 h MRC-5
Summary of the method: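 MRC-5 fibroblasts were grown in EMEM with 10% heat-inactivated FBS and seeded 24 h at 37 °C, 5% CO2. Medium was then replaced by 2-fold serial compound dilutions (100 to 0.195 µM; 10 mM DMSO stocks), 72 h at 37 °C. MTT for 4 h, then SDS in 0.01 M HCl overnight. OD read at 540/630 nm. IC50 from % growth inhibition relative to cell and medium controls.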

N.N.[Cl][Pt][Cl] [Cisplatin, reference compound]
IC50 [1]: 31.9 ± 2.17 µM
SF(320) selectivity factor ([2]; SF(320) = IC50 MRC-5/IC50 Colo 320): 3
IC50 ([2]; read-out: IC50 (μM), 72 h Colo 320, 72 h, MTT): 4.81 ± 0.68 µM
IC50 [3]: 12.4 ± 0.367 µM

Source: publication PMC6635014 (Dalton transactions (Cambridge, England : 2003), 2019)
